Screening data deposited in PubChem BioAssay by several laboratories.
Beta apoptosis: beta cell apoptosis inhibition | INS-1E cytokine-induced death, ATP luminescence, 48 h; percent of positive-control rescue, neutral wells zero | protection from apoptosis, % (test concentration not listed) | 0.8% of 300,000 active;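 active = Every replicate reaches about 75%, or at least half do and their mean reaches it too, limit read from the data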;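 also: 0% = cytokine-treated negative control wells and 100% = positive control rescue; higher means more ATP so stronger rescue from cytokine killing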
CSC inhib: blocks cancer stem cells; cancer stem cell-like cells viability, luminescence; inhibition, % at 7.5 µM; 1.1% of 300,000 active; in the data active = inhibition above about 75%; tested in HMLE shEcad cells
SKKanGAS inh: blocks kanamycin growth of S. pyogenes SKKanGAS strain. 1.3% of 300,000 active. BacTiter-Glo, 6 h. inhibition, % at 7.5 µM;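 active = mean replicate score, as percent of positive control median, at least 50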;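 also: strain carries kanamycin resistance gene driven by streptokinase promoter and grows in 40 µg/ml kanamycin; loss of luminescence reflects streptokinase promoter inhibition or plain growth inhibition; 0% = median of DMSO wells and 100% = positive control at its reference dose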
T cruzi repl: T. cruzi replication inhibition. T. cruzi beta-gal in NIH3T3, luminescence, 90 h. 1.4% of 300,000 active. inhibition, % (concentration not given with the values). AID 1885;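 active = mean inhibition across valid replicates above about 55%, limit read from the data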;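 also: signal also drops with host cell toxicity which is not excluded here; 0% = plate median of DMSO wells and 100% = zero luminescence signal; higher percent means less beta-gal luminescence so fewer parasites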
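System – NIH/3T3 host cells with β-galactosidase reporter T. cruzi · Doses – single 50 nL compound addition per well in DMSO · Reagent – 5000 T. cruzi trypomastigotes/well · Medium – Low-serum DMEM with 2% FBS · Timing – ≥90 h infection period, 3 h prior cell attachment · Evaluation – parasite load inhibition, % · Technique – GalScreen luminescence, 60 min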
Lmaj promast: inhibitors of Leishmania major promastigote growth; Leishmania major promastigotes, resazurin fluorescence viability; inhibition, % at 10 µM; 9% of 200,000 active; AID 1063; in the data active = inhibition above about 50%;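 also: promastigotes grown with compound for 44 hours at 28 °C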
Mdm2 MdmX PPI: disrupts the human Mdm2-MdmX interaction | SaOS-2 split-luciferase Mdm2/MdmX complementation, luminescence | O15151+Q00987 | inhibition, % at 8 µM | 3% of 330,000 active | AID 485346;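 active = inhibition of at least 50% at 8 µM in the primary screen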
Target sequence (O15151 whole entry, looked up): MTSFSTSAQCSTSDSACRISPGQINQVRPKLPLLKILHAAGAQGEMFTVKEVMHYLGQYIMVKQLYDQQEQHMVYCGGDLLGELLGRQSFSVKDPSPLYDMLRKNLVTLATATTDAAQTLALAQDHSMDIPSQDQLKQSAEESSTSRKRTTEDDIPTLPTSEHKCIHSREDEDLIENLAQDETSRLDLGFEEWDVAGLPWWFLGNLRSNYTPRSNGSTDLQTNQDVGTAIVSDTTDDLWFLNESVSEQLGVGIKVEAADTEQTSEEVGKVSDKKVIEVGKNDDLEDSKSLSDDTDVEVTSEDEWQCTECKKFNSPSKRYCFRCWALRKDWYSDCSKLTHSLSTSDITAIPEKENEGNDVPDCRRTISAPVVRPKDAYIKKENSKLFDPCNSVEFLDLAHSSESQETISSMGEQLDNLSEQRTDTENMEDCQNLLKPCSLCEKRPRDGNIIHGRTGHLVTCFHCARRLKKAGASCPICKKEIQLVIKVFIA
Target sequence (Q00987 whole entry, looked up): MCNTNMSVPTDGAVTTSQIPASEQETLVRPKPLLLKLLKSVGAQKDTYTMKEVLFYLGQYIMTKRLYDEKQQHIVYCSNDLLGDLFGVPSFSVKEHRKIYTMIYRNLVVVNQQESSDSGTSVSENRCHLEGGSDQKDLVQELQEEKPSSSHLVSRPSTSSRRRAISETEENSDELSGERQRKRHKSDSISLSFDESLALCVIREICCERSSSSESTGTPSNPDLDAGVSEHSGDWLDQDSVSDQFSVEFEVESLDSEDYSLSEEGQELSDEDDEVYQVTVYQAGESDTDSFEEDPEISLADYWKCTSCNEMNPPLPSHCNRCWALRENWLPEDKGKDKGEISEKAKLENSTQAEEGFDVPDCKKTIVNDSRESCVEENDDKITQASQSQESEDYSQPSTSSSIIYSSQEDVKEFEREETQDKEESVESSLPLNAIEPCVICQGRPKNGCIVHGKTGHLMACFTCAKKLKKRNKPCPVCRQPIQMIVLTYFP
Starred values were filed as active, the others as inactive; ? = inconclusive; nt = no result given. Sampled rows, rich in hits. Any-hit rate of the full collection: about 9.4%.

SMILES	Beta apoptosis	CSC inhib	SKKanGAS inh	T cruzi repl	Lmaj promast	Mdm2 MdmX PPI
CCCn1c(N2CCN(Cc3ccc(Cl)cc3)CC2)nc2ccccc21	10	-12	6	42	55*	-15
COc1ccc(NC(=O)c2cccc(Cn3cc(Br)c([N+](=O)[O-])n3)c2)c(C)c1	8	3	-13	68*	5	8
COc1cc(NC(=O)c2cnc(N)s2)cc(C(=O)Nc2cccc(C(F)(F)F)c2)c1	3	50	12	7	nt	35
CCOC(=O)C1CCN(C(c2cc3c(C)ccc(C)c3[nH]c2=O)c2nnnn2C2CCCCC2)CC1 (stereo not given)	2	-5	-8	11	99*	8
COc1ccc(OC)c(C(=O)c2coc3ccc(O)c(CN(C)C)c23)c1	-8	-4	4	1	nt	9
Cc1sc2ncnc(NCC(O)c3ccccc3)c2c1C (stereo not given)	88*	-17	11	9	nt	-10
CCN(CC(=O)Nc1c(F)cccc1F)C(=O)CCCc1cccs1	-2	-6	nt	nt	nt	-3
Cc1ncoc1C(=O)Nc1ncc([N+](=O)[O-])s1	15	19	10	-10	13	-7
COCCC(=O)N1CCC(Oc2ccc(C(=O)NCCc3ccccn3)cc2)CC1	-4	-1	-9	2	nt	18
COc1ccc(OCC(=O)Nc2cc(-c3nn(C)c(=O)c4ccccc34)ccc2OC)cc1	23	14	-5	17	8	48
Cc1ccc(Cn2c(C(C)Nc3nc(-c4ccc(Cl)c([N+](=O)[O-])c4)cs3)nc3cc(C(F)(F)F)ccc32)cc1 (stereo not given)	3	26	37	19	nt	8
CCCN1C(=O)/C(=C2\SC(N3CCCCC3)=NC2=O)c2ccccc21	nt	-15	19	37	64*	-32
Cc1nc2ccccc2c(=O)n1/N=C/c1ccc(F)cc1	1	-3	-6	17	nt	3
Cc1c(Br)cnn1C(C)C(=O)N1CCN(c2ccccc2F)CC1 (stereo not given)	-6	nt	nt	nt	nt	7
CCOC(=O)C(C)/C(C)=N\Nc1ccc([N+](=O)[O-])cc1[N+](=O)[O-] (stereo not given)	12	-1	6	-1	2	16
Cc1ccc(-c2cc(C(=O)N/N=C/c3cccnc3)n[nH]2)o1	5	24	0	-16	3	-10
CSCCC(NC(=O)c1ccc(Cl)cc1Cl)C(=O)NCc1ccncc1 (stereo not given)	nt	-5	-4	-6	nt	15
O=C(N/N=C/c1cc([N+](=O)[O-])ccc1O)C(O)(c1ccccc1)c1ccccc1	nt	18	51*	4	nt	25
CN(C(=O)c1ccccc1-c1ccccc1C(=O)O)c1ccccc1	0	-9	1	-7	nt	-1
O=C(N/N=C/c1ccc(O)c([N+](=O)[O-])c1)c1ccncc1	0	-25	-1	-11	nt	-1
COc1cc(OC)c(C(=O)NNC(=S)NC2CCCCC2)cc1OC	-2	8	0	-7	51*	-15
Oc1ccc(N=Nc2nc(-c3ccccc3)c(-c3ccccc3)[nH]2)cc1	16	189*	31	22	96*	28
CC(=O)[C@H]1CC[C@H]2[C@@H]3CCC4=CC(=O)CC[C@]4(C)[C@H]3CC[C@]12C	-3	-5	7	9	29	25
COc1ccc(C(=O)NNC(=S)NC(=O)c2ccco2)cc1	29	8	81*	12	7	11
CCN(CC)c1cccc(OC2=NS(=O)(=O)c3ccccc32)c1	-8	-11	3	13	80*	-5
SMILES	Beta apoptosis	CSC inhib	SKKanGAS inh	T cruzi repl	Lmaj promast	Mdm2 MdmX PPI
CC(C)[C@H](NS(=O)(=O)c1ccc2c(c1)OCCO2)C(=O)OCC(=O)Nc1ccccc1Cl	-10	-2	-7	7	66*	2
C=CCS(=O)(=O)N1CCCC(Cc2ccccc2C)(C(=O)OCC)C1 (stereo not given)	nt	4	0	1	nt	0
CC(CN1CCC(n2nccc2NC(=O)CCCc2ccccc2)CC1)c1ccccc1 (stereo not given)	-6	-12	8	35	nt	7
N/C(=N\OC(=O)c1ccoc1)c1ccc(Br)cc1	-12	-1	-2	-4	nt	-46
COc1ccc(C(=O)Nc2nc3c(s2)Cc2cc(OC)ccc2-3)cc1	11	4	2	-4	96*	-13
Cc1cc(C)c(S(=O)(=O)c2ccccc2C(C)C)c(=O)[nH]1	1	-3	-1	-10	nt	nt
Cc1ccc(NC(=O)c2ccc(CNc3c(N4CCC(C)CC4)c(=O)c3=O)cc2)cc1	5	-10	11	-1	nt	22
COc1ccc(-c2noc(C(C)NC(=O)c3ccco3)n2)cc1OC (stereo not given)	-2	3	0	-6	nt	13
COC(=O)c1c(NC(=O)CC2SC(N)=NC2=O)sc2c1CCC(C(C)(C)C)C2 (stereo not given)	0	109*	44	43	7	36
COc1ccc(/C=N/NC(=O)c2cc(C(C)(C)C)[nH]n2)cc1COc1ccc(F)cc1F	4	40	61*	2	19	6
COc1ccc(-c2sc3ccccc3c2C#CCCO)cc1	0	92*	36	9	nt	17
CC(=O)CSc1nnc(C(F)(F)F)n1C	-10	0	-12	-17	nt	1
CCCS(=O)(=O)c1nc(S(=O)(=O)c2ccc(C)cc2)c(N2CCc3ccccc3C2)s1	0	50	-1	14	61*	24
CCOC(=O)c1c(NC(=O)CCN2CCOCC2)sc(C)c1-c1ccccc1	0	1	-8	8	52*	-14
COc1ccc(-c2nn(C)c(=O)c3ccccc23)cc1NC(=O)Cn1nc(-c2ccccc2)c2ccccc2c1=O	12	15	31	44	65*	43
Cc1ccc(OCCC(=O)NNC(=O)c2cc(C)oc2C)cc1	-6	12	-10	-5	nt	2
CC1C/C(=C\c2cccnc2)C(=O)/C(=C/c2cccnc2)C1 (stereo not given)	3	?	nt	nt	100*	nt
CCn1c(=N)n(CC(O)COc2cccc(C)c2)c2ccccc21 (stereo not given)	3	1	9	14	58*	4
CC(C)CN(CCNC(=O)CN1C(=O)COc2ccc(S(=O)(=O)N3CCC(C)CC3)cc21)CC(C)C	-7	4	-2	4	nt	31
CCOC(=O)c1nn(-c2cccc(OC)c2)c2nc(Nc3ccccc3)cc(=O)n12	0	nt	62*	17	-4	-7
O=C(COC(=O)CNC(=O)c1ccco1)NCc1ccc(F)cc1	-6	-9	0	-15	-9	29
CC(C)CCn1c(=O)c2ccccc2n2c(CCl)nnc12	-5	-3	1	35	93*	22
COc1ccc(/C=C2/CCc3ccccc3C2=O)cc1OC	0	-11	-4	-18	52*	-18
N=c1n(CCN2CCCC2)c2ccccc2n1CC(O)c1ccco1 (stereo not given)	-10	-3	-4	2	-2	-7
CCc1cccc(OCCCn2ccnc2)c1	-2	nt	-1	36	95*	31
COc1ccc(-n2nc(C(=O)NCC(=O)NC(C)C)c3ccccc3c2=O)cc1Cl	5	2	4	-8	nt	9
Cc1ccc(OCC(=O)NCCNC(=O)c2ccncc2)cc1	1	nt	-10	-13	nt	-4
